SUMO1 PPI mod – alters human SUMO1 binding to SIM partners. SUMO1 binding to a labelled peptide, TR-FRET, 1 h. P63165. hit rate 0.33% among 360,000. inhibition, % at 20 µM. AID 602429; in the data active = inhibition above about 37%
Target sequence (P63165 whole entry, looked up): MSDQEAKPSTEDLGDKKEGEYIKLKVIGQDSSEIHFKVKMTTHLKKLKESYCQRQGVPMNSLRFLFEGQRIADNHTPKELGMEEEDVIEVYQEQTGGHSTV
STEP inh – blocks human striatal-enriched tyrosine phosphatase | P54829 | recombinant STEP, OMFP fluorogenic substrate, fluorescence | inhibition, % at 20 µM | hit rate 0.25% among 360,000;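 active = inhibition at 20 µM, scaled per plate between control wells, above about 37%, limit read from the data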;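 also: 0% = DMSO with enzyme and substrate and 100% = substrate only without enzyme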
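medium = Bis-Tris buffer pH 6.0, 2.5 mM DTT, 0.005% Tween 20 | test system = STEP (striatal-enriched tyrosine phosphatase) enzyme, cell-free | measure = normalized % inhibition | compound dosing = 20 µM, 1% DMSO | also added = 25 µM OMFP | schedule = reaction 20 min, ambient temperature | measured by = fluorescence read at 480 nm ex / 540 nm em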
Scp-1 inhibitor – blocks human Scp-1 phosphatase activity; AID 493091; hit rate 0.88% among 340,000; inhibition, % at 20 µM; Recombinant Scp1, phosphopeptide, malachite green phosphate absorbance;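 active = inhibition above about 50% at 20 µM, limit read from the data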;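 also: plate controls were DMSO wells with enzyme for no effect and wells lacking enzyme for full effect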
Target sequence (Q9GZU7 76-261 limits assumed): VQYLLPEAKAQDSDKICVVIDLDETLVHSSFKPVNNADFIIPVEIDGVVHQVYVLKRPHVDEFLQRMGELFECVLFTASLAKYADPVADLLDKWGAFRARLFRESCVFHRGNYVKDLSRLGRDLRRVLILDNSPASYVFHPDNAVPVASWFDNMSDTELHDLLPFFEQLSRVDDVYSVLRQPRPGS
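System: SCP-1 catalytic domain; Reagent: Phospho 17-mer peptide substrate; Doses: one concentration, 20 µM, with 1.0% DMSO; Incubation: 45 min room-temperature reaction, 5 min colour, 30 min stabiliser; Signal: Phosphate-binding colour reagent, absorbance read at 630 nm.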
GRK2 inh – blocks RNA aptamer binding to human GRK2 | hit rate 0.59% among 330,000 | P25098 | inhibition of aptamer binding, % at 10 µM | bead flow cytometry, FAM-aptamer displacement from GRK2;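 active = inhibition of aptamer binding above 40%, roughly 3 SD of noise, on plates passing a quality check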;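 also: median bead fluorescence of bound FAM aptamer so fluorescent compounds give negative values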
LMPTP block – LMPTP (human) inhibition; recombinant LMPTP-A, OMFP fluorogenic substrate, fluorescence intensity; AID 651560; inhibition, % at 20 µM; hit rate 0.22% among 360,000;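 active = compounds that cut the enzyme signal by at least half of the control window in the single-dose screen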;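 also: plate controls were DMSO wells with enzyme plus substrate for no effect and substrate without enzyme for full effect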
Target sequence (P24666 whole entry, looked up): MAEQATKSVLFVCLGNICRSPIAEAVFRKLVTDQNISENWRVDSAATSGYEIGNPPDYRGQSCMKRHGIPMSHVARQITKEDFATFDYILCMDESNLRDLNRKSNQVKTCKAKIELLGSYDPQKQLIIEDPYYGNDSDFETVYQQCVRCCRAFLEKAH
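Test system: LMPTP-A phosphatase enzyme. Amount: LMPTP-A at 0.625 nM final in the reaction. Reagent: OMFP substrate, 400 µM final. Times: 50 min at room temperature. Signal: endpoint fluorescence intensity from OMFP dephosphorylation. Read-out basis: % inhibition. Benchmarks: no-enzyme and uninhibited controls.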
DNMT1 inh – inhibitors of human DNMT1 | P26358 | DNMT1 molecular beacon, Hinp1I cleavage, fluorescence | inhibition (reported as % activation of signal), % at 10 µM | hit rate 0.83% among 360,000 | AID 588458; in the data active = inhibition above about 50%
Scp1 confirm – confirmation of human Scp-1 phosphatase inhibitors; inhibition, % at 20 µM; shares compounds with Scp-1 inhibitor; AID 540281; hit rate 61% among 2,500; recombinant SCP-1 catalytic domain, phosphate release, malachite green absorbance;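 also: plate controls were DMSO with enzyme for no effect and buffer wells lacking enzyme for full effect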
MG interference – colorimetric interference in Scp-1 counter-screen | apparent inhibition (interference), % at 20 µM | 2,500 tested, under 10 active | Colorimetric interference counterscreen, malachite green absorbance 630 nm | AID 540313 | shares compounds with Scp-1 inhibitor;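 also: compounds added after enzyme reaction finished so only phosphate colour detection is probed; plate controls were DMSO wells with completed Scp-1 reaction for no effect and substrate wells lacking enzyme for full effect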
Scp-1 Tm shift – binds human Scp-1, shifting its melting temperature; shares compounds with Scp-1 inhibitor; Recombinant SCP1, Sypro Orange thermal shift Tm; thermal shift relative to vanadate control, % at 40 µM; hit rate 25% among 1,500;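 active = substances whose mean melting-temperature shift, as a percentage of the reference inhibitor's shift, reaches about 5.3%, limit read from the data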;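 also: 0% = Tm of DMSO wells and 100% = Tm with sodium orthovanadate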
DNMT1 interf DR – beacon fluorescence artifact, dose response counter-screen | shares compounds with DNMT1 inh | molecular beacon fluorescence, spectral interference counter-screen | IC50, µM | 200 tested, under 10 active | AID 602382; call rule not given here
DNMT1 confirm – confirmation of human DNMT1 inhibitors. shares compounds with DNMT1 inh. DNMT1 molecular beacon HinP1I cleavage, fluorescence. inhibition, % at 10 µM. hit rate 8% among 2,300;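 active = average inhibition of at least 30% in the single-concentration confirmation test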
Beacon interf – shows spectral interference in the DNMT1 beacon assay | DNMT1 molecular beacon spectral interference counterscreen, fluorescence 485/520 | hit rate 1% among 2,300 | activation (fluorescence interference), % at 10 µM | AID 602387 | shares compounds with DNMT1 inh;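 active = activation of at least 30% at 10 µM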;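 also: DNMT1 catalytic domain with a HinP1I cleavage step and a FAM/dabcyl DNA beacon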
Numbers without * were called inactive; x = not tested or not shown. A selection: hits, their analogues and other compounds. The true share with any hit is near 2.2%.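 The calls were made as follows, unless noted: active = inhibition of at least 30% at 20 µM; inactive = the rest.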

SMILES	SUMO1 PPI mod	STEP inh	Scp-1 inhibitor	GRK2 inh	LMPTP block	DNMT1 inh	Scp1 confirm	MG interference	Scp-1 Tm shift	DNMT1 confirm	Beacon interf	others
Cc1ccnc(NS(=O)(=O)c2ccc(NC(=O)Cc3cccs3)cc2)n1	15	1	60*	5	14	90*	73*	-5	6.8*	22	-3	DNMT1 interf DR=>99
O=C(CSc1n[nH]c(-c2ccccc2)n1)NC(=O)NCc1ccco1	14	6	68*	3	17	65*	55*	-11	1	2	1
NS(=O)(=O)c1ccc(-c2ccc(/C=C3\C(=O)Nc4ccccc43)o2)cc1	x	x	x	0	x	x	x	x	x	x	x
Cc1cc(Br)cn2c(Cc3ccsc3)c(-c3cccc(Br)c3)nc12	-8	x	x	x	3	x	x	x	x	x	x
Cc1cc(C)c2c(n1)SCC(=O)N2CC(=O)Nc1c(C)cccc1C	6	3	52*	0	-2	4	-14	-11	x	x	x
CCOc1ccccc1N1CCN(S(=O)(=O)c2ccc3c4c(cccc24)C(=O)N3)CC1	5	6	61*	11	8	32	50*	-8	5	x	x
COCCNc1nc(-c2ccccc2F)c2sc(-c3ccccc3)cc2n1	-13	3	x	x	4	9	x	x	x	x	x
O=C1C=C(Nc2ccc(Cl)cc2)CC(c2ccc(Cl)cc2)C1 (stereo not drawn)	2	-2	6	0	2	1	x	x	x	x	x
O=C(NCc1ccco1)C1Cc2ccccc2CN1S(=O)(=O)c1ccccc1F (stereo not drawn)	13	0	70*	0	2	71*	77*	-5	7.5*	6	4
C#CCSc1nsc(SCC#C)c1C#N	11	14	80*	31	26	77*	66*	-16	1	16	2
CSc1nc(N)nc2c1ncn2C1OC(CO)C(O)C1O (stereo not drawn)	0	-3	-5	x	-1	3	-11	-15	x	x	x
COc1ccc(O)c(/C=N/NC(=O)c2c(C)nnn2-c2nonc2N)c1	-5	68*	100*	0	16	96*	86*	-9	-12	6	1
CN(c1ccc(Cl)cc1)c1cc(=O)n(C)c2ccccc12	-5	2	3	2	3	-1	x	x	x	x	x
CCN(CC)C(=O)Cn1cc(SCC(=O)NC2CCCCC2)c2ccccc21	-1	-4	x	x	0	-1	x	x	x	x	x
Cc1cc(NC(=O)CSc2sc3c(O)cc(=O)[nH]c3c2C#N)ccc1Br	13	8	59*	2	40	61*	52*	-18	17*	3	2
Cn1cnnc1SCC(=O)Nc1sc2c(c1C(N)=O)CCC2	43*	6	65*	8	45	85*	73*	-7	13*	17	3
O=C(NC(=S)Nc1ccc(S(=O)(=O)Nc2nccs2)cc1)c1ccc(Br)o1	12	0	10	0	2	2	x	x	x	x	x
COc1ccc(NC(=O)C2(C)CCCN(C(C)=O)C2)cc1F (stereo not drawn)	7	-2	x	x	-1	1	x	x	x	x	x

Compound activity deposited in PubChem BioAssay by several laboratories.
